Results on 1 molecule are retold here after PMC3677025 (Pharmacological research : the official journal of the …, 2012).

The target of one assay is EphA3. Description: ELISA, ephrin-A5 AP binding to immobilized EphA3 Fc. The conditions noted are these: read-out: IC50, inhibition of ephrin binding to EphA3. The essentials: (§1)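 Eph receptor Fc fusions were immobilized at 1 μg/ml in TBST on protein A-coated wells. Diluted ephrin AP fusion supernatant from transiently transfected HEK293 cells was added for 2 h with or without test compound; for IC50 it was at approximately 0.01 nM. Bound AP was read with p-nitrophenylphosphate, minus Fc-only background. IC50 came from a variable-slope log(inhibitor)–response fit, bottom constrained to 0.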
A general note: ELISA stands for enzyme-linked immunosorbent assay.

In a further assay the target is EphB6. Kind of assay: ELISA, ephrin-B2 AP binding to immobilized EphB6 Fc. Conditions: read-out: IC50, inhibition of ephrin binding to EphB6. The method, boiled down:
as §1

In the next assay the test system is EphA7. Kind of assay: ELISA, ephrin-A5 AP binding to immobilized EphA7 Fc.
The subject of a further assay is EphB1. Kind of assay: ELISA, ephrin-B2 AP binding to immobilized EphB1 Fc. Conditions: concentrations up to 200 μM. The essentials: as §1
The next assay concerns EphB2. Kind of assay: ELISA, ephrin-B2 AP binding to immobilized EphB2 Fc. The conditions noted are these: concentrations up to 200 μM. The essentials:
as §1

The subject of assay [1] is EphA4 ephrin-binding domain mutants. Description: Wild-type and mutant EphA4 AP binding to immobilized ephrin-A5 Fc. Also on record: species or system human. Conditions: EphA4 AP mutants vs wild-type. The essentials: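 Wild-type and point-mutant human EphA4 ephrin-binding domains fused to alkaline phosphatase were added at 0.01 nM final to wells precoated with protein A and ephrin-A5 Fc, with or without test compound. Bound AP was read with p-nitrophenylphosphate. IC50 values from 2–3 separate experiments were compared with wild-type by one-way ANOVA and Dunnett's post-hoc test.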

The target in the next assay is EphA4 (Mus musculus, UniProt Q03137). Description: Ephrin-A5 Fc-induced EphA4 tyrosine phosphorylation in HT22 cells. Format: cell-based. Conditions: read-out: IC50, EphA4 tyrosine phosphorylation, 0.5 μg/mL ephrin-A5 Fc, ELISA. The method, boiled down:
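HT22 cells at ~70% confluency were serum-starved 1 h, given test compound (final DMSO ≤0.4%) for 15 min, then ephrin-A5 Fc for 20 min with compound still present. After modified RIPA lysis, phospho and total EphA4 were read by capture ELISA (anti-phosphotyrosine 1:500; cytoplasmic anti-EphA4 1:1,000), with ABTS at A405. Values were normalized to ephrin-only cells; IC50 came from 3–9 measurements.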

A further assay addresses T1, EphB4 (Mus musculus, UniProt P54761).
T1 sequence (P54761 16-987): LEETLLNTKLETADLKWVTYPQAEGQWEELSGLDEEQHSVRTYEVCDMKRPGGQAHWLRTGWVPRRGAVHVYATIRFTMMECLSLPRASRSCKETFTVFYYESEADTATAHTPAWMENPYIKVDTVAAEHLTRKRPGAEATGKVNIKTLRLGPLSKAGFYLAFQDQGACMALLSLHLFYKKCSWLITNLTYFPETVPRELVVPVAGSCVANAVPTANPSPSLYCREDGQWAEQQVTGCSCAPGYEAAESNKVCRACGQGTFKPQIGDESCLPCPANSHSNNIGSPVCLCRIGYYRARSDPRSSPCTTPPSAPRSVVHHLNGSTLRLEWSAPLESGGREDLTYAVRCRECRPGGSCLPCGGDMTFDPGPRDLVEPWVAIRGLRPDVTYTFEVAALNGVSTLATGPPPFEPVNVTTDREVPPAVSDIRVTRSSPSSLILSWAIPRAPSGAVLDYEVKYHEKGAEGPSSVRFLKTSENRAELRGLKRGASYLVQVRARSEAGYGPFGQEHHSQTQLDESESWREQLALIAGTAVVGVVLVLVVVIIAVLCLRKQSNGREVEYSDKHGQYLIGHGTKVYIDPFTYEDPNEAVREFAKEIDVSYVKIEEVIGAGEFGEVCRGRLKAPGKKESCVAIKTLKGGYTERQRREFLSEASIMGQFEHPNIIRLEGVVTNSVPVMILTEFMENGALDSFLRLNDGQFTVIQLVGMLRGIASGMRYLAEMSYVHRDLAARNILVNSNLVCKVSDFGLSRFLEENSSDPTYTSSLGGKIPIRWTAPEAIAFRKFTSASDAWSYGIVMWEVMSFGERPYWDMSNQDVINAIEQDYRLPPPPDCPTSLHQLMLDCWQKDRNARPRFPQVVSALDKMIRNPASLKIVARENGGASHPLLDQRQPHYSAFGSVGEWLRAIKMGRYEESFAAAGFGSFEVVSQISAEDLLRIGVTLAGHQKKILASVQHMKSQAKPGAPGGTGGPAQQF
Kind of assay: Ephrin-B2 Fc-induced EphB4 tyrosine phosphorylation in B16 melanoma cells. The assay is classed as cell-based. Conditions: relative to EphA2 and EphA4. The essentials:
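Cells were serum-starved 1–2 h and pretreated 15 min with test compound (DMSO ≤0.4% final). They were then stimulated 20 min with compound present: COS cells with 0.8 μg/mL ephrin-B2 Fc, and B16 melanoma cells with 1.5 μg/mL anti-Fc-preclustered ephrin-B2 Fc, or Fc control. Lysates were made in modified RIPA. EphB2 (COS; 7 μg antibody) or EphB4 (B16; 20 μg antibody) was immunoprecipitated, probed for phosphotyrosine, then reprobed for the receptor.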

Another assay has as its target EphA2 (Homo sapiens, UniProt P29317). Kind of assay: Ephrin-A1 Fc-induced EphA2 phosphorylation in HUVECs. Conditions: at 50 μM. Format: cell-based. The method, boiled down:
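HUVECs were serum-starved 1–2 h and preincubated 15 min with 50 μM test compound (DMSO ≤0.4% final). They were then stimulated 20 min with 0.25 μg/mL ephrin-A1 Fc plus 1.5 μg/mL ephrin-B2 Fc (preclustered with 3-fold anti-Fc), or Fc, with compound present. Lysates were made in modified RIPA with NaF and pervanadate. EphA2 (1 μg antibody) and EphB4 (20 μg antibody) immunoprecipitates were immunoblotted for phosphotyrosine; lysates were probed for receptors and β-actin.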

The structures appear in SMILES notation. Values joined by “and” are separate entries in the source; they are usually repeats but may differ in a detail not shown here. Identical values can stand only once. A value given as a limit tells only on which side of the number the result lay.

Chain of EphA4 (Q03137 20-986): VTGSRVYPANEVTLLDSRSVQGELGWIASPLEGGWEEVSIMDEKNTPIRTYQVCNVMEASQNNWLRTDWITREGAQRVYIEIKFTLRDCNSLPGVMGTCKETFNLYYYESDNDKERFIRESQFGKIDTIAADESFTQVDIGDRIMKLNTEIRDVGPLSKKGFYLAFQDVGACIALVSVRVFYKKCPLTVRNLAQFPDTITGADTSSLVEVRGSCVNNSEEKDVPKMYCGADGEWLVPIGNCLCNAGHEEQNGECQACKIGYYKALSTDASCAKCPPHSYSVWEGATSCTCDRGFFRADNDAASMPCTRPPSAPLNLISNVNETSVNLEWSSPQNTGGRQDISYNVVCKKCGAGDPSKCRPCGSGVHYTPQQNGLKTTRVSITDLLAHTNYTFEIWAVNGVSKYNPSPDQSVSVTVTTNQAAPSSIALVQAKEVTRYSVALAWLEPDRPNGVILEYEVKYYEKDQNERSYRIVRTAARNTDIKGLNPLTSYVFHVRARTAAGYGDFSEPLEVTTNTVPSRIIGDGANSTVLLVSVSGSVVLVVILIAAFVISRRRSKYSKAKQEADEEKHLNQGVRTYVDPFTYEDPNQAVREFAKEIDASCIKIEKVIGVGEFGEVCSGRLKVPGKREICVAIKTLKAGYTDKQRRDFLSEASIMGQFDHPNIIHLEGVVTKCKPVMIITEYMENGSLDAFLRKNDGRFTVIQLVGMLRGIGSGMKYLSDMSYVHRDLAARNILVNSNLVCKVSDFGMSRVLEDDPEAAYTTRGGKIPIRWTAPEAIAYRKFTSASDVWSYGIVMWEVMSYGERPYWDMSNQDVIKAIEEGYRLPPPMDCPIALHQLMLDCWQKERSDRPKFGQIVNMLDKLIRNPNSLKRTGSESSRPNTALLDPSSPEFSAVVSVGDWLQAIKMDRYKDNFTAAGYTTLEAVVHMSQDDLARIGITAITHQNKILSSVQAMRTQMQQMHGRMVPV
Chain of EphA2 (P29317 24-976): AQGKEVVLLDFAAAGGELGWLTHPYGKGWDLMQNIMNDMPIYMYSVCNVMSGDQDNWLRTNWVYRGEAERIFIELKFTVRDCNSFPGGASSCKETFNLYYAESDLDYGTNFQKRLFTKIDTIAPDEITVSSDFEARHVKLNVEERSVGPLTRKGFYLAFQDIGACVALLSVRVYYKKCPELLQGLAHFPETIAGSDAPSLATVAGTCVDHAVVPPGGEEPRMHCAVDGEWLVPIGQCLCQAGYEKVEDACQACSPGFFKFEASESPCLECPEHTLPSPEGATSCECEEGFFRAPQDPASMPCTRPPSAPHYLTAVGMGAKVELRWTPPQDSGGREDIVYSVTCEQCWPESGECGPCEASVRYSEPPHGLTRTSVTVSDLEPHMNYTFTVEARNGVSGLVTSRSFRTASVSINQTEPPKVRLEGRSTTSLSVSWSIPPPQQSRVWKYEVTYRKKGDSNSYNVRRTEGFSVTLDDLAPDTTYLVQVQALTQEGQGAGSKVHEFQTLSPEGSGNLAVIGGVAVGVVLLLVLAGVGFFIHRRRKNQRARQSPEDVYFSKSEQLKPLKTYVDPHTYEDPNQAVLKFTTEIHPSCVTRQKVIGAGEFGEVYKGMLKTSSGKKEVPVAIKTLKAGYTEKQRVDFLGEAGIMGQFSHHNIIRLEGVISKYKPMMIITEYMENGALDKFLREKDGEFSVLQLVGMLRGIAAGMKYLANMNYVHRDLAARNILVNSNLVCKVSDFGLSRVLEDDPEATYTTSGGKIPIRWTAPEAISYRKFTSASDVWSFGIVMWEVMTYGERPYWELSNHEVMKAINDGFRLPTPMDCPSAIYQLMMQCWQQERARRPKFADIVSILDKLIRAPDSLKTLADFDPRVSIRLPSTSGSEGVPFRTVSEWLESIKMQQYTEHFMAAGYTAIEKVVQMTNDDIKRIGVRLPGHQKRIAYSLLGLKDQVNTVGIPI

Take `O=C(Oc1cc(O)cc2c1C[C@@H](OC(=O)c1cc(O)c(O)c(O)c1)[C@@H](c1cc(O)c(O)c(O)c1)O2)c1cc(O)c(O)c(O)c1` [epigallocatechin-3,5-digallate]: the IC50 is less than 10 µM on EphA3; less than 10 µM at EphB6; 190 µM and ~190 µM on EphA4. Also, in the assay on EphA7, the “inhibition of ephrin binding to EphA7” value is given as “detectably inhibited, but with lower potency”. The “inhibition of EphB1-ephrin interaction” value in the assay with EphB1 is on record as “no inhibition”. For the same molecule, the results for the “inhibition of EphB2-ephrin interaction” value in the assay with EphB2 and with EphB2 (listed as Epigallocatechin-3,5-digallate) were “does not target” and “no inhibition”, respectively. Besides, the “effect of other EphA4 mutations, such as D123A, on inhibitory activity” value in [1] was “did not detectably affect”. Moreover, the “inhibition of EphB4 phosphorylation” value on EphB4 is given as “at higher concentrations”. Further, the “EphA2 phosphorylation in HUVECs” value at EphA2 is on record as “strongly inhibits”.
